Results reported in ChEMBL document CHEMBL4265908, “Structure-activity and structure-property relationships of novel Nrf2 activators with a 1,2,4-oxadiazole core and their therapeutic effects on acetaminophen (APAP)-induced acute liver injury” (Eur J Med Chem, 2018).
Active and inactive are the calls of the source.

Tests used:
[1] = target: T1, Nuclear factor erythroid 2-related factor 2 (Homo sapiens) (UniProt Q16236); experiment: Activation of Nrf2 in human LO2 cells assessed as increase in GCLM mRNA expression level by qRT-PCR analysis; format: cell-based
T1 sequence (whole entry): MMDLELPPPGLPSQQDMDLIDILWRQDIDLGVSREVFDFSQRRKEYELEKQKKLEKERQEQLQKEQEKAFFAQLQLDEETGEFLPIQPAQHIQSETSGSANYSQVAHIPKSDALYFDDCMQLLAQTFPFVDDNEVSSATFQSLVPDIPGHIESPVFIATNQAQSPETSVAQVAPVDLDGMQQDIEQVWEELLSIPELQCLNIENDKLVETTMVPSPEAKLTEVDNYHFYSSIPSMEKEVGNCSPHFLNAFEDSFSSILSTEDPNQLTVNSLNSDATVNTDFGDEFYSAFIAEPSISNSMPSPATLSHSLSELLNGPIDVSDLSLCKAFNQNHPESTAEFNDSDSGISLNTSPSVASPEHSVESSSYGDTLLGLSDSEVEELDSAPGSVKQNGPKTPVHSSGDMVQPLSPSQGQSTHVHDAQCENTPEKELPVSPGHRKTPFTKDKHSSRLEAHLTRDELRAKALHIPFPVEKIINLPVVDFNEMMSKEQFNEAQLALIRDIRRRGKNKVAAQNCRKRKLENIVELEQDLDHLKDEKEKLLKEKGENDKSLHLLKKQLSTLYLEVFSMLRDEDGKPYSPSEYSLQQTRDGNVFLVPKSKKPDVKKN
Procedure, shortened: (§1)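 LO2 cells in DMEM with 10% FBS were exposed to 0, 2.5, 5, 10, 20 or 40 μM compound for 12 h. Transcripts measured by qRT-PCR: 40 cycles of 95 °C for 5 s and 60 °C for 30 s. Normalized to GAPDH and expressed as fold over the untreated control. Mean ± SD, n = 3.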

[2] = target: T1, Nuclear factor erythroid 2-related factor 2 (Homo sapiens); experiment: Activation of Nrf2 in human LO2 cells assessed as increase in NQO1 mRNA expression level by qRT-PCR analysis; format: cell-based; procedure, shortened: as §1
Mus musculus [3] = experiment: In vivo activation of Nrf2 in APAP-induced liver injury in C57BL/6 mouse assessed as increase in HO-1 mRNA expression level administered ip for 7 consecutive days followed by APAP challenge 1 hr post last compound dose and measured after 24 hrs by qRT-PCR analysis; format: functional, organism-based
Procedure, shortened: (§2)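 Female C57BL/6 mice (20–25 g, n = 10/group) received 10, 50 or 100 mg/kg/day ip in saline for 7 days. One hour after the last dose they received APAP 300 mg/kg in saline. Killed 24 h later. Serum ALT/AST by kit. Liver homogenates (pH 7.0 phosphate) used for GSH (A420, μmol/g protein), GST (A412, U/mg protein) and SOD. Liver also analyzed by western blot (β-actin normalized), qRT-PCR (GAPDH normalized) and H&E.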

[4] = target: T1, Nuclear factor erythroid 2-related factor 2 (Homo sapiens); experiment: Activation of Nrf2 in human LO2 cells cotreated with Nrf2 siRNA assessed as increase in NQO1 mRNA expression level at 20 uM by qRT-PCR analysis; format: cell-based
Procedure, shortened: (§3)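 LO2 cells plated at 7 × 10^5 per 60 mm dish and transfected with 50 nM Nrf2 siRNA (scrambled siRNA as control). After 24 h, fresh medium was added and cells grown a further 48 h. Then 20 μM compound for 12 h. Nrf2, NQO1, GCLM and HO-1 mRNA measured by qRT-PCR, normalized to GAPDH, as fold over control.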

[5] = target: T1, Nuclear factor erythroid 2-related factor 2 (Homo sapiens); experiment: Activation of Nrf2 in human LO2 cells assessed as increase in Nrf2 mRNA expression level by qRT-PCR analysis; format: cell-based; procedure, shortened: as §1
Mus musculus [6] = experiment: Hepatoprotective activity against APAP-induced liver injury in C57BL/6 mouse assessed as increase in GST levels administered ip for 7 consecutive days followed by APAP challenge 1 hr post last compound dose and measured after 24 hrs; format: functional, organism-based; procedure, shortened: as §2
[7] = target: T1, Nuclear factor erythroid 2-related factor 2 (Homo sapiens); experiment: Induction of Nrf2 nuclear translocation in human LO2 cells assessed as Nrf2 binding to antioxidant response element after 12 hrs by DAPI staining based immunofluorescence assay; format: cell-based
Procedure, shortened: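 LO2 cells grown on coverslips for 24 h, then treated 12 h with compound (5 or 20 μM); 80 μM tBHQ served as reference. Cells fixed, probed with anti-Nrf2 and a DyLight 488 anti-rabbit secondary, nuclei stained with DAPI. Imaged by confocal microscopy.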

Mus musculus [8] = experiment: Hepatoprotective activity against APAP-induced liver injury in C57BL/6 mouse assessed as reduction in serum AST levels administered ip for 7 consecutive days followed by APAP challenge 1 hr post last compound dose and measured after 24 hrs; format: functional, organism-based; procedure, shortened: as §2
Mus musculus [9] = experiment: In vivo activation of Nrf2 in APAP-induced liver injury in C57BL/6 mouse assessed as increase in Nrf2 mRNA expression level administered ip for 7 consecutive days followed by APAP challenge 1 hr post last compound dose and measured after 24 hrs by qRT-PCR analysis; format: functional, organism-based; procedure, shortened: as §2
Mus musculus [10] = experiment: Hepatoprotective activity against APAP-induced liver injury in C57BL/6 mouse assessed as reduction in serum ALT levels administered ip for 7 consecutive days followed by APAP challenge 1 hr post last compound dose and measured after 24 hrs; format: functional, organism-based; procedure, shortened: as §2
HepG2 = experiment: Cytotoxicity against human HepG2 cells at 80 uM after 24 hrs by MTT assay; format: cell-based; conditions: hepg2, 24 h
[11] = target: T1, Nuclear factor erythroid 2-related factor 2 (Homo sapiens); experiment: Activation of Nrf2 in human LO2 cells cotreated with Nrf2 siRNA assessed as increase in HO-1 mRNA expression level at 20 uM by qRT-PCR analysis; format: cell-based; procedure, shortened: as §3
Mus musculus [12] = experiment: In vivo activation of Nrf2 in APAP-induced liver injury in C57BL/6 mouse assessed as increase in HO-1 protein expression level at 10 to 100 mg/kg, ip administered for 7 consecutive days followed by APAP challenge 1 hr post last compound dose and measured after 24 hrs by Western blot analysis; format: functional, organism-based; procedure, shortened: as §2
[13] = target: T1, Nuclear factor erythroid 2-related factor 2 (Homo sapiens); experiment: Activation of Nrf2 in human LO2 cells cotreated with Nrf2 siRNA assessed as increase in GCLM mRNA expression level at 20 uM by qRT-PCR analysis; format: cell-based; procedure, shortened: as §3
[14] = Intrinsic aqueous solubility of the compound by potentiometric titration method; format: physicochemical
Procedure, shortened: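 Intrinsic aqueous solubility and logD at pH 7.4 determined by Avdeef-Bucher potentiometric titration on a pION Gemini Profiler.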

[15] = target: T1, Nuclear factor erythroid 2-related factor 2 (Homo sapiens); experiment: Activation of Nrf2 in human HepG2-ARE-C8 cells assessed as induction of ARE-mediated luciferase activity at 80 uM after 24 hrs by luciferase reporter gene assay relative to control; format: cell-based
Procedure, shortened: (§4)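 HepG2-ARE-C8 cells stably carrying ARE-luciferase, grown in DMEM with 10% FBS at 37 °C and 5% CO2. Seeded at 5 × 10^4 cells/well, left overnight, then given compound diluted from a 10 mM DMSO stock for 24 h. Cells lysed and luciferase read as RLU. Inductivity = (RLUtest − RLUblank)/(RLUcontrol − RLUblank), with DMSO as control. Mean ± SEM of three experiments.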

[16] = target: T1, Nuclear factor erythroid 2-related factor 2 (Homo sapiens); experiment: Activation of Nrf2 in human LO2 cells assessed as increase in GCLC mRNA expression level by qRT-PCR analysis; format: cell-based; procedure, shortened: as §1
[17] = target: T1, Nuclear factor erythroid 2-related factor 2 (Homo sapiens); experiment: Activation of Nrf2 in human HepG2-ARE-C8 cells assessed as induction of ARE-mediated luciferase activity at 1 uM after 24 hrs by luciferase reporter gene assay relative to control; format: cell-based; procedure, shortened: as §4

Cc1ccc(-c2noc(-c3ccc(F)c(F)c3)n2)cn1
59.5: Activity [15]
active: Activity [1] Dose-dependent effect | Activity [2] Dose-dependent effect | Activity (Mus musculus [3]) Dose-dependent effect | Activity [4] | Activity [5] Dose-dependent effect | Activity (Mus musculus [6]) Dose-dependent effect | Activity [7] Dose-dependent effect | Activity (Mus musculus [8]) Dose-dependent effect | Activity (Mus musculus [9]) Dose-dependent effect | Activity (Mus musculus [10]) Dose-dependent effect | Activity [11] | Activity (Mus musculus [12]) | Activity [13] | Activity [16] Dose-dependent effect
Non-Toxic: Activity (HepG2)
250 µM: solubility [14]
16.1: Activity [17]
